Measurements taken from ChEMBL document CHEMBL1136635, “Modification of the N-terminus of peptidomimetic protein tyrosine phosphatase 1B (PTP1B) inhibitors: identification of analogues with cellular activity” (Bioorg Med Chem Lett, 2003).

Target: Receptor-type tyrosine-protein phosphatase F (Homo sapiens) (UniProt P10586)
Sequence (P10586 whole entry): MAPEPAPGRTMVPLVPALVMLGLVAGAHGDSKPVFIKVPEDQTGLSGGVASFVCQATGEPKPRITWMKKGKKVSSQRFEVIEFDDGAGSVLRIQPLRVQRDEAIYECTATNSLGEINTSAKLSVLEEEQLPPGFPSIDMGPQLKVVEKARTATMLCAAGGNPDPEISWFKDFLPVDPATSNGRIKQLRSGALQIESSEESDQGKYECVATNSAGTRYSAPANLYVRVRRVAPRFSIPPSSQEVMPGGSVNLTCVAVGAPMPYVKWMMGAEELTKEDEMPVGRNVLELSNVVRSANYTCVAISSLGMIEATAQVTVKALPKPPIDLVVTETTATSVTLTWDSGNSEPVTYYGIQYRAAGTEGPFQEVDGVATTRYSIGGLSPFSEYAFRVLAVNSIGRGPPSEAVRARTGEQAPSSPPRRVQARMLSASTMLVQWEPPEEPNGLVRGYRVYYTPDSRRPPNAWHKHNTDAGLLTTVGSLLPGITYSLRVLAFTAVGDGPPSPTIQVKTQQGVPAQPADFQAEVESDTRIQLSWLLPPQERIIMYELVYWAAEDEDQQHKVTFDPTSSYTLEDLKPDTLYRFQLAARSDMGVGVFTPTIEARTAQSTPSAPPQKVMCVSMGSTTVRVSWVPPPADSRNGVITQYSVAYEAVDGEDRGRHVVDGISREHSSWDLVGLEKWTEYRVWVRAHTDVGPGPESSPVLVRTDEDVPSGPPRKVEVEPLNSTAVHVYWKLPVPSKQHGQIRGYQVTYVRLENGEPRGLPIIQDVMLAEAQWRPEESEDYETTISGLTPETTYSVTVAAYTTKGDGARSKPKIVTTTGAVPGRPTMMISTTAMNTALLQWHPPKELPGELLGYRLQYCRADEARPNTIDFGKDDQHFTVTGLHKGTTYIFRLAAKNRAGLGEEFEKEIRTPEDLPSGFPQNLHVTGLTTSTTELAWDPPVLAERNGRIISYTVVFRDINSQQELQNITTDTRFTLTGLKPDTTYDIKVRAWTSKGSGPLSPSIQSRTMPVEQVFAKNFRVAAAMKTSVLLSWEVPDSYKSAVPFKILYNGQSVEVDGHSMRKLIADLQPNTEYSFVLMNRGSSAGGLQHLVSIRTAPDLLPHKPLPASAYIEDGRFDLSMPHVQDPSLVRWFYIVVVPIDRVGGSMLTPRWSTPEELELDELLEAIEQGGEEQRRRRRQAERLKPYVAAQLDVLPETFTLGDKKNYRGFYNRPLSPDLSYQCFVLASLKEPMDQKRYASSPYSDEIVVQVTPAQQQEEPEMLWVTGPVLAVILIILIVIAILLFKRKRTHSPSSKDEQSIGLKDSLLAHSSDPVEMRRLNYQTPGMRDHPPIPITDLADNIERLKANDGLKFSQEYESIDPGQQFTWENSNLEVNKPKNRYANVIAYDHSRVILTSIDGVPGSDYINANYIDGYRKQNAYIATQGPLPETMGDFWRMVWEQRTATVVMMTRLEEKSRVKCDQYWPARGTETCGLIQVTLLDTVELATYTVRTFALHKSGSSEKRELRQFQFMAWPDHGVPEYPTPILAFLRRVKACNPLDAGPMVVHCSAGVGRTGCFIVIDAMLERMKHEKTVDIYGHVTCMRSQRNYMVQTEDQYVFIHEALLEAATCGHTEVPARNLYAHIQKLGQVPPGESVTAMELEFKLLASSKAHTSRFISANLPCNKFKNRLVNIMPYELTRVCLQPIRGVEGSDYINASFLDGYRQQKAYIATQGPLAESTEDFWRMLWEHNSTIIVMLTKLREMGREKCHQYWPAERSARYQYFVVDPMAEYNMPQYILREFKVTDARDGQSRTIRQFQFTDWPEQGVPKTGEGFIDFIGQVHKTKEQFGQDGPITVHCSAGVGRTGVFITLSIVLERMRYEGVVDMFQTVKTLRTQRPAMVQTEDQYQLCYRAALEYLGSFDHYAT
Assay: Inhibitory activity against phosphatase (LAR) at a concentration of 100 uM
Method in brief: (§1)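 Purified recombinant human enzyme constructs; PTP1B is a C-terminally truncated soluble form, tested alongside LAR and SHP-2. Activity is read as the initial rate of p-nitrophenyl phosphate (pNPP) hydrolysis and reported as percent inhibition. PTP1B is tested at 100, 10 and 1 µM, or 10 and 1 µM in the salicylate series; LAR and SHP-2 at 100 µM.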
`CCCCCNC(=O)[C@H](Cc1ccc(OCC(=O)O)c(C(=O)O)c1)NC(=O)[C@H](Cc1ccccn1)NC(=O)OC(C)(C)C` showed an inhibition of 2%.
Work on `CCCCCNC(=O)[C@H](Cc1ccc(OCC(=O)O)c(C(=O)O)c1)NC(=O)[C@H](Cc1ccccc1)NC(=O)Cc1c[nH]c2ccccc12` yielded an inhibition of 0%.
With `CCCCCNC(=O)[C@H](Cc1ccc(OCC(=O)O)c(C(=O)O)c1)NC(=O)[C@H](Cc1ccccc1)NC(=O)CCNC(=O)OC(C)(C)C` the inhibition was 0%.
`CCCCCNC(=O)[C@H](Cc1ccc(OCC(=O)O)c(C(=O)O)c1)NC(=O)[C@H](Cc1ccccc1)NC(=O)OC(C)(C)C` gave an inhibition of 0%.
With `CCCCCNC(=O)[C@H](Cc1ccc(OCC(=O)O)c(C(=O)O)c1)NC(=O)[C@H](CCO)NC(=O)OC(C)(C)C` the inhibition was 0%.
Compound `CCCCCNC(=O)[C@H](Cc1ccc(OCC(=O)O)c(C(=O)O)c1)NC(=O)[C@H](Cc1ccccc1)NC(=O)CCCc1ccccc1` has an inhibition of 0%.
Compound `CCCCCNC(=O)[C@H](Cc1ccc(OCC(=O)O)c(C(=O)O)c1)NC(=O)[C@H](Cc1ccccc1)NC(=O)CCOC` has an inhibition of 0%.
`CCCCCNC(=O)[C@H](Cc1ccc(OCC(=O)O)c(C(=O)O)c1)NC(=O)[C@H](Cc1ccccc1)NC(=O)Cc1ccccc1` showed an inhibition of 0%.

Test system: not listed separately
Assay: Uptake of 2-DOG (2-deoxyglucose) into L6 myocytes in the presence of half-maximal concentration of insulin at 100 uM
Format: functional, Rattus norvegicus
Method in brief: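 L6 myotubes are exposed to compound at 100 µM with 10 nM insulin, a dose eliciting about 50% of maximal uptake. The initial rate of 2-[3H]deoxyglucose uptake is measured, with L-[14C]glucose marking extracellular space, and normalized to recovered lysate protein. Net insulin-dependent transport with inhibitor is expressed as a percent of that without inhibitor.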
In the case of `CCCCCNC(=O)[C@H](Cc1ccc(OCC(=O)O)c(C(=O)O)c1)NC(=O)[C@H](Cc1ccccn1)NC(=O)OC(C)(C)C`, the “Control Uptake” value is reported as 106%.
For `CCCCCNC(=O)[C@H](Cc1ccc(OCC(=O)O)c(C(=O)O)c1)NC(=O)[C@H](Cc1ccccc1)NC(=O)Cc1c[nH]c2ccccc12`, the “Control Uptake” value was 73%.
For `CCCCCNC(=O)[C@H](Cc1ccc(OCC(=O)O)c(C(=O)O)c1)NC(=O)[C@H](Cc1ccccc1)NC(=O)CCNC(=O)OC(C)(C)C`, the “Control Uptake” value was 88%.
In the case of `CCCCCNC(=O)[C@H](Cc1ccc(OCC(=O)O)c(C(=O)O)c1)NC(=O)[C@H](Cc1ccccc1)NC(=O)OC(C)(C)C`, the “Control Uptake” value is reported as 108%.
With `CCCCCNC(=O)[C@H](Cc1ccc(OCC(=O)O)c(C(=O)O)c1)NC(=O)[C@H](CCO)NC(=O)OC(C)(C)C` the “Control Uptake” value was 74%.
With `CCCCCNC(=O)[C@H](Cc1ccc(OCC(=O)O)c(C(=O)O)c1)NC(=O)[C@H](Cc1ccccc1)NC(=O)CCCc1ccccc1` the “Control Uptake” value was 73%.
In the case of `CCCCCNC(=O)[C@H](Cc1ccc(OCC(=O)O)c(C(=O)O)c1)NC(=O)[C@H](Cc1ccccc1)NC(=O)CCOC`, the “Control Uptake” value is reported as 89%.
With `CCCCCNC(=O)[C@H](Cc1ccc(OCC(=O)O)c(C(=O)O)c1)NC(=O)[C@H](Cc1ccccc1)NC(=O)Cc1ccccc1` the “Control Uptake” value was 73%.

Target: T1, Tyrosine-protein phosphatase non-receptor type 11 (Homo sapiens) (UniProt Q06124)
T1 sequence (whole entry): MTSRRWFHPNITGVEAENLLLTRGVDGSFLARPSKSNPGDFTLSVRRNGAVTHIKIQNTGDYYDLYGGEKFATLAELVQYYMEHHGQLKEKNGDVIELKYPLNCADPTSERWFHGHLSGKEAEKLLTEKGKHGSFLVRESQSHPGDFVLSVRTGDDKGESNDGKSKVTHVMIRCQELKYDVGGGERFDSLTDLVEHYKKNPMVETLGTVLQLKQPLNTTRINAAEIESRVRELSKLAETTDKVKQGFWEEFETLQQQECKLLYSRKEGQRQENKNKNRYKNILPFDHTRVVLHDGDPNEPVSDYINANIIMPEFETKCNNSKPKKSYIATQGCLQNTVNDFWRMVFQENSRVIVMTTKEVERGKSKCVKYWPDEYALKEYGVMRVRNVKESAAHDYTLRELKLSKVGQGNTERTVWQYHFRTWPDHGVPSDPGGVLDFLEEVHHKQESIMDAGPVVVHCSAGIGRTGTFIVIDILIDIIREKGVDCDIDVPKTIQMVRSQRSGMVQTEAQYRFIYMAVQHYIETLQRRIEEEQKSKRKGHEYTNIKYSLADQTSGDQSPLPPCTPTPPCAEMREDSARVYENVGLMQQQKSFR
Assay: Inhibition of recombinant human phosphatase (SHP-2) at a concentration of 100 uM
Method in brief: as §1
Compound `CCCCCNC(=O)[C@H](Cc1ccc(OCC(=O)O)c(C(=O)O)c1)NC(=O)[C@H](Cc1ccccn1)NC(=O)OC(C)(C)C` has an inhibition of 1%.
In the case of `CCCCCNC(=O)[C@H](Cc1ccc(OCC(=O)O)c(C(=O)O)c1)NC(=O)[C@H](Cc1ccccc1)NC(=O)Cc1c[nH]c2ccccc12`, the inhibition is reported as 38%.
With `CCCCCNC(=O)[C@H](Cc1ccc(OCC(=O)O)c(C(=O)O)c1)NC(=O)[C@H](Cc1ccccc1)NC(=O)CCNC(=O)OC(C)(C)C` the inhibition was 19%.
Compound `CCCCCNC(=O)[C@H](Cc1ccc(OCC(=O)O)c(C(=O)O)c1)NC(=O)[C@H](CCO)NC(=O)OC(C)(C)C` has an inhibition of 8%.
Compound `CCCCCNC(=O)[C@H](Cc1ccc(OCC(=O)O)c(C(=O)O)c1)NC(=O)[C@H](Cc1ccccc1)NC(=O)CCCc1ccccc1` has an inhibition of 17%.
`CCCCCNC(=O)[C@H](Cc1ccc(OCC(=O)O)c(C(=O)O)c1)NC(=O)[C@H](Cc1ccccc1)NC(=O)CCOC` gave an inhibition of 2%.
Compound `CCCCCNC(=O)[C@H](Cc1ccc(OCC(=O)O)c(C(=O)O)c1)NC(=O)[C@H](Cc1ccccc1)NC(=O)Cc1ccccc1` has an inhibition of 18%.

Target: T2, Tyrosine-protein phosphatase non-receptor type 1 (Homo sapiens) (UniProt P18031)
T2 sequence (whole entry): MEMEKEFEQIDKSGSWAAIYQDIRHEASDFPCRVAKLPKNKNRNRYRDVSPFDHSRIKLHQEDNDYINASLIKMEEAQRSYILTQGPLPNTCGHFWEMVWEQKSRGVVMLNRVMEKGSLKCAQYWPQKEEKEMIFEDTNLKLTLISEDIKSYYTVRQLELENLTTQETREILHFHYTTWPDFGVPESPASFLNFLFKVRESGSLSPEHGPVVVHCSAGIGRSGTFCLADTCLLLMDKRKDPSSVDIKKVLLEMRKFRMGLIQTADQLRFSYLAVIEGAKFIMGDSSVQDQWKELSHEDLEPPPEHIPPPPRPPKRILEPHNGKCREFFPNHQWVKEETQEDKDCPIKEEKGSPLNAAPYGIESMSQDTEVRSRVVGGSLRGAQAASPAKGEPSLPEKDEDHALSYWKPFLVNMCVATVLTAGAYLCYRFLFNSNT
Assay: Inhibitory activity against human protein tyrosine phosphatase 1B (PTP1B) at a concentration of 1 uM
Method in brief: as §1
`CCCCCNC(=O)[C@H](Cc1ccc(OCC(=O)O)c(C(=O)O)c1)NC(=O)[C@H](Cc1ccccn1)NC(=O)OC(C)(C)C` showed an inhibition of 10%.
Work on `CCCCCNC(=O)[C@H](Cc1ccc(OCC(=O)O)c(C(=O)O)c1)NC(=O)[C@H](Cc1ccccc1)NC(=O)Cc1c[nH]c2ccccc12` yielded an inhibition of 47%.
Compound `CCCCCNC(=O)[C@H](Cc1ccc(OCC(=O)O)c(C(=O)O)c1)NC(=O)[C@H](Cc1ccccc1)NC(=O)CCNC(=O)OC(C)(C)C` has an inhibition of 19%.
Work on `CCCCCNC(=O)[C@H](Cc1ccc(OCC(=O)O)c(C(=O)O)c1)NC(=O)[C@H](CCO)NC(=O)OC(C)(C)C` yielded an inhibition of 11%.
`CCCCCNC(=O)[C@H](Cc1ccc(OCC(=O)O)c(C(=O)O)c1)NC(=O)[C@H](Cc1ccccc1)NC(=O)CCCc1ccccc1` gave an inhibition of 19%.
In the case of `CCCCCNC(=O)[C@H](Cc1ccc(OCC(=O)O)c(C(=O)O)c1)NC(=O)[C@H](Cc1ccccc1)NC(=O)CCOC`, the inhibition is reported as 37%.
In the case of `CCCCCNC(=O)[C@H](Cc1ccc(OCC(=O)O)c(C(=O)O)c1)NC(=O)[C@H](Cc1ccccc1)NC(=O)Cc1ccccc1`, the inhibition is reported as 45%.

Target: T2, Tyrosine-protein phosphatase non-receptor type 1 (Homo sapiens)
Assay: Inhibitory activity against human protein tyrosine phosphatase 1B (PTP1B) at a concentration of 10 uM
Method in brief: as §1
Work on `CCCCCNC(=O)[C@H](Cc1ccc(OCC(=O)O)c(C(=O)O)c1)NC(=O)[C@H](Cc1ccccn1)NC(=O)OC(C)(C)C` yielded an inhibition of 50%.
With `CCCCCNC(=O)[C@H](Cc1ccc(OCC(=O)O)c(C(=O)O)c1)NC(=O)[C@H](Cc1ccccc1)NC(=O)Cc1c[nH]c2ccccc12` the inhibition was 88%.
Compound `CCCCCNC(=O)[C@H](Cc1ccc(OCC(=O)O)c(C(=O)O)c1)NC(=O)[C@H](Cc1ccccc1)NC(=O)CCNC(=O)OC(C)(C)C` has an inhibition of 75%.
`CCCCCNC(=O)[C@H](Cc1ccc(OCC(=O)O)c(C(=O)O)c1)NC(=O)[C@H](CCO)NC(=O)OC(C)(C)C` showed an inhibition of 45%.
`CCCCCNC(=O)[C@H](Cc1ccc(OCC(=O)O)c(C(=O)O)c1)NC(=O)[C@H](Cc1ccccc1)NC(=O)CCCc1ccccc1` showed an inhibition of 70%.
With `CCCCCNC(=O)[C@H](Cc1ccc(OCC(=O)O)c(C(=O)O)c1)NC(=O)[C@H](Cc1ccccc1)NC(=O)CCOC` the inhibition was 83%.
With `CCCCCNC(=O)[C@H](Cc1ccc(OCC(=O)O)c(C(=O)O)c1)NC(=O)[C@H](Cc1ccccc1)NC(=O)Cc1ccccc1` the inhibition was 87%.
